These results are taken from article PMC8162940 (Nature chemical biology, 2021).

One test addresses Ikaros (Mus musculus, UniProt Q03267+Q8C7D2, I391V). Briefly: Ikaros levels in murine splenocytes, flow cytometry. Type of test: cell-based. The following applies: Crbn^I391V/I391V but not wildtype cells, 1 μM, 16h. For orientation: In flow cytometry, cells or beads pass a laser one at a time.
The next test concerns IL-2. Briefly: IL-2 secretion from stimulated Jurkat cells. Type of test: cell-based, human. The settings on record: Jurkat cells pre-treated with 1 μM for 18h, then stimulated 24h. Put shortly: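 Jurkat cells were pre-incubated 18 h with 1 μM test compound, then activated with ImmunoCult CD3/CD28 activator for 24 h, and supernatant IL-2 was measured by AlphaLISA. Mean ± SD of 3 (unstimulated) or 4 (stimulated) biological samples, representative of 2 experiments. Two-way ANOVA with Bonferroni correction.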

Chain of Ikaros (Q03267 whole entry): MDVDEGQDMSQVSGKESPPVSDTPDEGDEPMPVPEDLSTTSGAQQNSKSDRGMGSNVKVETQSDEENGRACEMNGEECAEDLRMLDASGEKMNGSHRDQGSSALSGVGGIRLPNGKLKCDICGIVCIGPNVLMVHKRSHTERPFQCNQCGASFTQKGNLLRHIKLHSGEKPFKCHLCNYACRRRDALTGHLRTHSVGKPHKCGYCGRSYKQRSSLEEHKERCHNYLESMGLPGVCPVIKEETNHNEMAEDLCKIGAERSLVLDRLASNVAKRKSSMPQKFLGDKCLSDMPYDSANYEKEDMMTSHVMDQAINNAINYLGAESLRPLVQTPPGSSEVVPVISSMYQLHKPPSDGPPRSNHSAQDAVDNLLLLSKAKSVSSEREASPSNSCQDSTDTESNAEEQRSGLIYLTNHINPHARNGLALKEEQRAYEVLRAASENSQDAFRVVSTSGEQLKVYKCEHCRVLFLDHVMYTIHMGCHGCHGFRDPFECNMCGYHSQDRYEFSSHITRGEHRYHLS
Chain of Ikaros (Q8C7D2 whole entry I391V): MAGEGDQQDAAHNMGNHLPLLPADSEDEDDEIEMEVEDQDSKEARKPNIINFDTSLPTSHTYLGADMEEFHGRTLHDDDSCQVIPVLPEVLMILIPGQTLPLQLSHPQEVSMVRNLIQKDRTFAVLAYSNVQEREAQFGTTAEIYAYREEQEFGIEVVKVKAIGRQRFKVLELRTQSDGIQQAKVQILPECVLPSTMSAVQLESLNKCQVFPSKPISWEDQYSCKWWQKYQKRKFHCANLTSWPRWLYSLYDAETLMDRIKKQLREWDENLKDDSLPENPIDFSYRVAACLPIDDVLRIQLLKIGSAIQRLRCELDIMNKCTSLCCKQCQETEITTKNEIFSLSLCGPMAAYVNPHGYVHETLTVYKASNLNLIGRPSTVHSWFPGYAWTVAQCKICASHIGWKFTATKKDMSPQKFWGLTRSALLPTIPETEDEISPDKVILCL
Chain of Ikaros (Q3U1J4 whole entry partner): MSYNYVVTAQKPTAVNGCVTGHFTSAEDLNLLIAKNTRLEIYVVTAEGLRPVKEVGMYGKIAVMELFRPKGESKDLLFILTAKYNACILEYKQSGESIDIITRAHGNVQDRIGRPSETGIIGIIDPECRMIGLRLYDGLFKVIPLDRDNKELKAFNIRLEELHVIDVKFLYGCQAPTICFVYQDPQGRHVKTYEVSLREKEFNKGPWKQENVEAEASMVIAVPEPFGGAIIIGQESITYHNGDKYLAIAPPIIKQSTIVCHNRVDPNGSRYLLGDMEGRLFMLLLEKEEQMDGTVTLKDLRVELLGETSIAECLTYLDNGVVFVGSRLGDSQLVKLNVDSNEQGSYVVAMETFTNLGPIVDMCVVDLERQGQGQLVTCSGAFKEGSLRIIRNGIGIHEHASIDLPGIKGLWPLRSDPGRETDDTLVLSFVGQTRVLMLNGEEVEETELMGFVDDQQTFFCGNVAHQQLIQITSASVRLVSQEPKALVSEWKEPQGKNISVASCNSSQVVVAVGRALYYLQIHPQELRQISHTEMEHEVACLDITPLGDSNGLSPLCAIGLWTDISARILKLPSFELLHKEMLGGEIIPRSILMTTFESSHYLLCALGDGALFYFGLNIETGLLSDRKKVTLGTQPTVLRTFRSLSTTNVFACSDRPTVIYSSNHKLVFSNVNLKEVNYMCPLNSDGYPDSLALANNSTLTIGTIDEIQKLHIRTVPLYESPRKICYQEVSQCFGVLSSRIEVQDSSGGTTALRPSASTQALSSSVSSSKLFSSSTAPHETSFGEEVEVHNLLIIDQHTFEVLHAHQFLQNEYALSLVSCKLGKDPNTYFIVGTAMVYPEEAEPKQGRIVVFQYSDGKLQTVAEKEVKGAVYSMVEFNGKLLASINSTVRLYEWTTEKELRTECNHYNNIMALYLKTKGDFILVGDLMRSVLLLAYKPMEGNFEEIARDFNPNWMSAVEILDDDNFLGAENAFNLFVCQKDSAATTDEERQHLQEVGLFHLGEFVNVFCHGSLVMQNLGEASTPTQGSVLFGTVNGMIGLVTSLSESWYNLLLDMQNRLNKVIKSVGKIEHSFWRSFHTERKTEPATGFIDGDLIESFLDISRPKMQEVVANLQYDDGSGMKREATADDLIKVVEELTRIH

Turning to `Nc1cccc2c1CN(C1CCC(=O)NC1=O)C2=O` (centres unmarked) [lenalidomide], the “Ikaros degradation in splenocytes” value at Ikaros is listed as “induced selective degradation of Ikaros”. In addition, in the test on IL-2, the IL-2 secretion entry was “enhanced IL-2 secretion”.
